Bioassay records as filed in PubChem.
EBI2 antag = EBI2 (human) antagonism; EBI2 beta-arrestin recruitment, luminescence, 7a,25-OHC stimulated; inhibition, % at 5 µM; hit rate 0.81% among 360,000; in the data active = inhibition above about 38%;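 note: enzyme fragment complementation signal reports receptor beta-arrestin coupling in cells; 0% = agonist plus DMSO wells and 100% = wells without agonist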
MC4R antag cAMP = human MC4R antagonism in cAMP assay; MC4R-expressing cells, MTII-stimulated cAMP, LANCE TR-FRET; inhibition, % at 6.5 µM; hit rate 0.48% among 360,000; AID 540295;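 active = inhibition above its plate's cutoff, the mean of tested wells on that plate plus 3 SD, cut at about 29% in these data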;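 note: 0% = Melanotan II alone and 100% = Melanotan II plus saturating MCL0020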
Target sequence (P32245 whole entry, looked up): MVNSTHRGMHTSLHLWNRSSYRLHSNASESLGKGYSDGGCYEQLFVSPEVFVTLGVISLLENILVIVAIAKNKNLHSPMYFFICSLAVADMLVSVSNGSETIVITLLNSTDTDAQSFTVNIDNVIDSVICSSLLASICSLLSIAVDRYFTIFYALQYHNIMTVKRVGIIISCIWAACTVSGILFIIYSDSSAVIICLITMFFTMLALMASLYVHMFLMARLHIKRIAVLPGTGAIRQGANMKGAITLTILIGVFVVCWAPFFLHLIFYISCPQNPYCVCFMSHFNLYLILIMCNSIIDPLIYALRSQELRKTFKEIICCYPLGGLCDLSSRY
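Material: human MC4R-expressing U2OS cells. Probe or stimulus: Melanotan II challenge. Dosing: 6.5 µM single dose. Times: 30-min compound, 1-h challenge, 1-h detection, room temperature. Technique: TR-FRET with Eu-cAMP and labeled anti-cAMP, 671 nm. Replication: singlicate.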
MC4R ag barr = activates human MC4R beta-arrestin recruitment; activation, % at 8.9 µM; P32245; U2OS MC4R beta-arrestin complementation, luminescence; percent of melanotan II response, DMSO zero; hit rate 0.98% among 360,000;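 active = activation above a per-plate cutoff, the mean activation of sample wells on that plate plus 3 SD, cut at about 8% in these data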
Myeloid diff MLP = promotes myeloid progenitor differentiation | AID 624256 | hit rate 1% among 360,000 | calls only at 10 µM | ER-HoxA9 myeloid progenitors, lysozyme-GFP differentiation, flow cytometry;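 active = normalized GFP-positive differentiation at or above the plate's own cutoff, the solvent-only control mean plus 3 SD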;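 note: cells exposed to compound for four days before flow analysis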
Exocytosis inh = lytic granule exocytosis inhibition. AID 651702. inhibition, % at 10 µM. TALL-104 LAMP-1 surface exposure, flow cytometry; cells stimulated with thapsigargin and PMA. hit rate 0.66% among 360,000;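 active = inhibition above about 55%, limit read from the data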
Myeloid diff = promotes myeloid progenitor differentiation | shares compounds with Myeloid diff MLP | ER-HoxA9 myeloid progenitors, GFP/Mac1 double-positive flow | calls only | hit rate 2% among 2,300 | AID 651706;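 active = share of green or green-and-red cells above 9 and 9% in run 1 or 4 and 3% in run 2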
GFP autofluor = flagged as fluorescent in myeloid differentiation counter-screen | hit rate 7.4% among 2,300 | ER-HoxA9 myeloid progenitors, no estrogen, GFP autofluorescence flow cytometry; vehicle wells 0%, positive control 100% | shares compounds with Myeloid diff MLP | AID 651707 | fluorescence response, % (no concentration beside the values);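 active = over 5% cells positive for green fluorescent reporter, or over 2% positive for both it and APC stain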;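 note: range taken on the double positive population between DMSO and positive control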
Numbers without * were called inactive; i = inactive; ? = inconclusive; nt = no result shown; + = active, no number. This is a sample that favours compounds with a hit; in the whole collection about 3.7% have one here.

SMILES	EBI2 antag	MC4R antag cAMP	MC4R ag barr	Myeloid diff MLP	Exocytosis inh	Myeloid diff	GFP autofluor
COc1cccc(NC(=O)N2CCc3nc(Nc4cc(Cl)cc(Cl)c4)ncc3C2)c1	23.9	20.8	-2.1	i	2.7	nt	nt
N#C/C(=C/C1=C(N2CCOCC2)C(=C/c2cccc([N+](=O)[O-])c2)/CC1)C(=O)Nc1ccccc1F	10.8	-3.2	-3.0	+	2.8	i	45.7*
N#Cc1ccc(OCC(=O)N/N=C/C2CC=CCC2)cc1 (stereo not given)	5.1	9.8	-3.6	i	11.5	nt	nt
COc1cccc(NC(=O)Nc2ccncc2)c1	-7.2	18.7	-1.0	i	2.8	nt	nt
COc1ccc(CCNC(=O)c2ccn[nH]2)cc1OC	-4.2	-2.0	1.1	+	-0.9	i	0.0
O=S(=O)(Nc1ccc2c3c(cccc13)CC2)c1ccc(F)cc1	-0.2	11.7	0.3	i	-2.0	nt	nt
COC(=O)c1sccc1NC(=O)c1csc(C)c1	10.0	3.8	6.3	+	-0.5	i	0.2
O=C(NCc1ccccc1)c1ccccc1C(=O)c1ncc[nH]1	-17.6	7.2	-0.9	i	-0.1	nt	nt
Cc1ccccc1-c1nc(-c2ccc(Br)o2)no1	5.6	14.7	1.9	i	-5.5	nt	nt
COc1ccc(NC(=O)c2ccccc2-c2ccc(C(F)(F)F)cc2)cc1S(=O)(=O)N1CCOCC1	0.2	1.0	-1.5	i	2.4	nt	nt
Cc1cc(/C=C2\SC(=Nc3ccc(F)cc3)NC2=O)c(C)n1-c1ccc(S(N)(=O)=O)cc1	19.7	-14.9	-2.6	i	3.6	i	8.0*
Cn1c(=S)n(CCC(=O)O)c2ccccc21	-7.3	-2.1	-1.7	i	7.0	nt	nt
O=C(Nc1ccncc1)c1cccc(S(=O)(=O)N2CCN(c3ccc(F)cc3)CC2)c1	7.0	9.7	-1.8	i	-2.5	i	0.8
Cc1cc(/C=C2\SC(=S)NC2=O)c(C)n1-c1ccccc1	-3.2	3.6	-1.4	i	1.5	i	6.9*
Cc1ccc(C)c(Nc2c([N+](=O)[O-])ccc3nonc23)c1	-13.2	-4.5	-0.5	i	-16.1	nt	nt
Nc1ccc(C#Cc2ccc3c(=O)c4ccccc4oc3c2)cc1	17.8	18.2	1.9	i	8.8	+	0.0
CC(c1ccccc1)N1C(=O)CC(Sc2ncccc2C(=O)O)C1=O (stereo not given)	-0.9	5.8	3.3	nt	7.0	i	3.4
O=C(CCCN1C(=O)/C(=C/c2ccc(F)cc2)SC1=S)NC1CCS(=O)(=O)C1 (stereo not given)	8.8	4.9	-1.6	i	-1.9	nt	nt
Cc1cc(S(=O)(=O)N2CCOCC2)ccc1OCC(=O)Nc1ccc(Br)cc1F	9.1	4.4	-1.9	i	2.6	nt	nt
CCN1/C(=C/c2ccc3ccccc3[n+]2CC)C=Cc2ccccc21	3.5	-51.2	-6.0	?	40.3	nt	nt
Cn1ccc(C(=O)OCC(=O)c2ccccc2)n1	-1.6	17.3	2.5	+	-4.6	i	0.0
CC1(C)Cc2c(c(N3CCOCC3)nc3sc4c(NCc5ccco5)nnnc4c23)CS1	24.8	6.2	-1.3	i	0.6	nt	nt
Cc1ccc(NC(=S)NCc2ccccc2)cc1S(=O)(=O)N1CCCCC1	24.5	25.1	0.8	i	-1.1	nt	nt
CCN(Cc1cc2ccccc2[nH]c1=O)C(=O)C1CCCCC1	12.1	-2.5	-3.3	i	2.1	nt	nt
CCOC(=O)c1c(NC(=S)Nc2ccc(Cl)cc2)sc2c1CCN(C)C2	9.3	14.5	0.0	+	-5.5	i	46.8*
Cc1ccc(S(=O)(=O)N(OCc2ccccc2)C(C)C(=O)O)cc1 (stereo not given)	-12.0	24.4	-2.1	i	-3.1	nt	nt
COc1cc(CN2CCC(Cc3ccccc3)CC2)cc([N+](=O)[O-])c1O	-8.3	-1.3	-0.3	i	-7.5	nt	nt
C(=C\c1ccccc1)/CN1CCN(C(c2nnnn2Cc2ccccc2)C2CC2)CC1 (stereo not given)	14.4	nt	nt	i	12.0	nt	nt
CCOc1cccc(CN2CCC(n3nccc3NC(=O)C3CC3)CC2)c1O	1.4	6.3	-4.4	i	10.9	nt	nt
